One data set addresses T1, Vitamin D3 receptor (Homo sapiens, UniProt P11473).
T1 sequence (P11473 whole entry): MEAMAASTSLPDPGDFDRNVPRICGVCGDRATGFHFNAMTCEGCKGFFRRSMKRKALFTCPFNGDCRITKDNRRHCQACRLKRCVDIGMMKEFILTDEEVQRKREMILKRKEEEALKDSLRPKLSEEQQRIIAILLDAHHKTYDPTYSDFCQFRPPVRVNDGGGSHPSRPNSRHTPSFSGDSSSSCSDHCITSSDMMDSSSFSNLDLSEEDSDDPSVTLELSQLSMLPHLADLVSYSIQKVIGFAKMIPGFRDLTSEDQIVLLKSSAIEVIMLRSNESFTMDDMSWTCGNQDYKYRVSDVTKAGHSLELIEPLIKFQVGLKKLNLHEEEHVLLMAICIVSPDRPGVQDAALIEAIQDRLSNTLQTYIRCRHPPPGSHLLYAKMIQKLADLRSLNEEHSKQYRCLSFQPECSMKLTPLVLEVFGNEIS
In words: Antagonist activity at human VDR transfected in HEK293T cells measured after 24 hrs by luciferase reporter gene assay. It is filed as cell-based, HEK-293T. (A reporter such as luciferase makes a cellular process visible.)

For a further data set, the system named is Huh-7. In words: Cytotoxicity against human HuH7 cells assessed as cell viability by MTT assay. It is filed as cell-based. In general terms: Tetrazolium dyes change colour on reduction, which living cells bring about.
For data set [1], the target named is T2, Bile acid receptor (Homo sapiens, UniProt Q96RI1).
T2 sequence (Q96RI1 whole entry): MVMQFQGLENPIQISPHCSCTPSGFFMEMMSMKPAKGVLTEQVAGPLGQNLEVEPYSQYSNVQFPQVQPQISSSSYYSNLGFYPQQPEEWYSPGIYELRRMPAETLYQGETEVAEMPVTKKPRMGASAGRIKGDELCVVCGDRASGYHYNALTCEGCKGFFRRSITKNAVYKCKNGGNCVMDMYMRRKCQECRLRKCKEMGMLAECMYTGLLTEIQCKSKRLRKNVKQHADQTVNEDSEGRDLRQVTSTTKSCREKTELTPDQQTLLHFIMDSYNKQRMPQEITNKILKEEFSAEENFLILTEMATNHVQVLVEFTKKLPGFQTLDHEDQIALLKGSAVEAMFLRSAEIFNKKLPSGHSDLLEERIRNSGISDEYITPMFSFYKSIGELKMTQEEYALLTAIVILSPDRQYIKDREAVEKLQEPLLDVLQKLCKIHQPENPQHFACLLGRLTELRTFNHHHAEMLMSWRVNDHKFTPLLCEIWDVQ
In words: Agonist activity at human FXR expressed in human HuH7 cells by luciferase reporter gene assay. It is filed as cell-based, Huh-7.

In the next data set the test system is HEK-293T. In words: Cytotoxicity against human HEK293T cells assessed as cell viability by MTT assay. It is filed as cell-based.
The target in data set [2] is T2, Bile acid receptor. In words: Agonist activity at GST-fused FXR-LBD (unknown origin) incubated with Fluorecein-SRC2-2 coactivator peptide as substrate by TR-FRET assay. (Time-resolved FRET reads energy transfer from a long-lived donor to a nearby acceptor.)
Data set [3] in a line: Cytotoxicity against mouse ST-2 cells assessed as cell viability upto 5 uM incubated for 12 days by WST-8 assay. It is filed as cell-based. Particulars: 288 h. The essentials: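 ST-2 mesenchymal stem cells kept 12 days in RPMI-1640 medium containing compound at 0–10 μM. Viability read by WST-8 assay and expressed relative to untreated (0 μM) cells set as 100%. Means ± S.D., n=5.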

The structures appear in SMILES notation. Where only a bound is given, the exact number is not on record here.

What is called IC50 is the concentration at which inhibition is half-maximal. Low values mean greater potency in that assay, high ones weaker potency in that assay. In general, EC50 refers to the midpoint of the concentration-response curve.

Molecule `CC(C)c1onc(-c2c(Cl)cccc2Cl)c1COc1ccc(/C=C/c2cccc(C(=O)O)c2)c(Cl)c1` had an IC50 at Vitamin D3 receptor of over 10000 nM.
In the case of `CC(C)c1onc(-c2c(Cl)cccc2Cl)c1COc1ccc(-c2nc3ccc(C(=O)O)cc3n2CC(C)(C)C)cc1`, the Activity result with Huh-7 and with HEK-293T was “Toxic” in each case. The EC50 at Bile acid receptor [1] is 13 nM; at Bile acid receptor [2], 24.8 nM.
As for `CC(C)c1onc(-c2c(Cl)cccc2Cl)c1COc1ccc(-c2nc3cc(C(=O)O)ccc3n2C)cc1`, the Activity entry in the data set on Huh-7 and in the data set with HEK-293T was “Toxic” in each case.
On to `CC(C)c1onc(-c2c(Cl)cccc2Cl)c1COc1ccc(-c2nc3ccc(C(=O)O)cc3n2C(C)C)cc1`, for which the Activity entry with Huh-7 and in the data set with HEK-293T was “Toxic” each time.
On to `CC(C)c1onc(-c2c(Cl)cccc2Cl)c1COc1ccc(-c2nc3ccc(C(=O)O)cc3n2CC2CCCCC2)c(Cl)c1`, for which the Activity result in the data set with Huh-7 and in the data set with HEK-293T was “Toxic” each time.
Turning to `CCCn1c(-c2ccc(OCc3c(-c4c(Cl)cccc4Cl)noc3C(C)C)cc2)nc2ccc(C(=O)O)cc21`, the Activity entry with Huh-7 and in the data set on HEK-293T was “Toxic” each time.
For the molecule `CC(C)c1onc(-c2c(Cl)cccc2Cl)c1COc1ccc(-c2nc3ccc(C(=O)O)cc3n2C2CCC2)cc1`, the Activity result in the data set with Huh-7 and with HEK-293T was “Toxic” in each case.
For the molecule `CCCC(CCC)n1c(-c2ccc(OCc3c(-c4c(Cl)cccc4Cl)noc3C(C)C)cc2)nc2ccc(C(=O)O)cc21`, the Activity result in the data set with Huh-7 and in the data set on HEK-293T was “Toxic” each time. This molecule registered an IC50 at Vitamin D3 receptor of over 10000 nM.
On to `CCC(CC)n1c(-c2ccc(OCc3c(-c4c(Cl)cccc4Cl)noc3C(C)C)cc2Cl)nc2ccc(C(=O)O)cc21`, for which the Activity result with Huh-7 and with HEK-293T was “Toxic” throughout. Moreover, the EC50 at Bile acid receptor [1] came out at 1.6 nM; at Bile acid receptor [2], 21.6 nM.
With `CC(C)c1onc(-c2c(Cl)cccc2Cl)c1COc1ccc(-c2nc3ccc(C(=O)O)cc3n2CC2CCCCC2)cc1`, the Activity entry in the data set with Huh-7 is “Toxic”; in the data set with HEK-293T, “Toxic”; in data set [3], “Non-Toxic”.
For `CC(=O)N1CCC(n2c(-c3ccc(OCc4c(-c5c(Cl)cccc5Cl)noc4C(C)C)cc3)nc3ccc(C(=O)O)cc32)CC1`, the Activity result in the data set on Huh-7 and in the data set on HEK-293T was “Toxic” in each case. Moreover, the IC50 against Vitamin D3 receptor is over 10000 nM.
Take `CCC(CC)n1c(-c2ccc(OCc3c(-c4c(Cl)cccc4Cl)noc3C(C)C)cc2)nc2ccc(C(=O)O)cc21`: the Activity result in the data set with Huh-7 is “Toxic”; with HEK-293T it was “Toxic”; in data set [3] it was “Non-Toxic”.
On to `CCC(CC)n1c(-c2ccc(OCc3c(-c4c(Cl)cccc4Cl)noc3C(C)C)cc2F)nc2ccc(C(=O)O)cc21`, for which the Activity result with Huh-7 and with HEK-293T was “Toxic” each time. At Vitamin D3 receptor, this molecule yielded an IC50 of over 10000 nM.
Take `CCn1c(-c2ccc(OCc3c(-c4c(Cl)cccc4Cl)noc3C(C)C)cc2)nc2ccc(C(=O)O)cc21`: the Activity result with Huh-7 and in the data set on HEK-293T was “Toxic” in each case.
As for `CC(C)c1onc(-c2c(Cl)cccc2Cl)c1COc1ccc(-c2nc3ccc(C(=O)O)cc3n2C2CCCC2)cc1`, the Activity result in the data set with Huh-7 and in the data set with HEK-293T was “Toxic” in each case.
Regarding `CC(C)c1onc(-c2c(Cl)cccc2Cl)c1COc1ccc(-c2nc3ccc(C(=O)O)cc3n2C2CCCCC2)cc1`, the Activity entry in the data set on Huh-7 and with HEK-293T was “Toxic” throughout.
As to `CC(C)c1onc(-c2c(Cl)cccc2Cl)c1COc1ccc(-c2nc3ccc(C(=O)O)cc3n2C2CC2)cc1`, the Activity entry in the data set with Huh-7 and in the data set on HEK-293T was “Toxic” in each case.
Consider `CC(C)c1onc(-c2c(Cl)cccc2Cl)c1COc1ccc(-c2nc3ccc(C(=O)O)cc3n2C)cc1Cl`, for which the Activity result in the data set with Huh-7 and in the data set on HEK-293T was “Toxic” each time.
For the molecule `CC(C)c1onc(-c2c(Cl)cccc2Cl)c1COc1ccc(-c2nc3ccc(C(=O)O)cc3n2CC2CCCCC2)c(F)c1`, the Activity result in the data set with Huh-7 and in the data set with HEK-293T was “Toxic” throughout.
Regarding `CC(C)c1onc(-c2c(Cl)cccc2Cl)c1COc1ccc(-c2nc3ccc(C(=O)O)cc3n2CC2CC2)cc1`, the Activity entry in the data set with Huh-7 and with HEK-293T was “Toxic” throughout.
Take `CC(=O)C1CCC(Cn2c(-c3ccc(OCc4c(-c5c(Cl)cccc5Cl)noc4C(C)C)cc3)nc3ccc(C(=O)O)cc32)CC1` (stereo not drawn): the Activity entry with Huh-7 and with HEK-293T was “Toxic” each time. At Vitamin D3 receptor, this molecule had an IC50 of over 10000 nM.
For `CC(C)c1onc(-c2c(Cl)cccc2Cl)c1COc1ccc(-c2nc3ccc(C(=O)O)cc3n2C)cc1`, the Activity result in the data set on Huh-7 and in the data set on HEK-293T was “Toxic” in each case.
Turning to `CC(C)c1onc(-c2c(Cl)cccc2Cl)c1COc1ccc(-c2nc3ccc(C(=O)O)cc3n2C)c(Cl)c1`, the Activity result with Huh-7 and with HEK-293T was “Toxic” in each case.
Consider `CC(C)c1onc(-c2c(Cl)cccc2Cl)c1COc1ccc(-c2nc3ccc(C(=O)O)cc3n2Cc2ccc(F)cc2)cc1`, for which the Activity entry in the data set with Huh-7 and in the data set on HEK-293T was “Toxic” in each case.
`CC(C)c1onc(-c2c(Cl)cccc2Cl)c1COc1ccc(-c2nc3ccc(C(=O)O)cc3n2C2CCCCCC2)cc1`: the Activity result in the data set with Huh-7 and with HEK-293T was “Toxic” in each case.
Turning to `CC(C)c1onc(-c2c(Cl)cccc2Cl)c1COc1ccc(-c2nc3ccc(C(=O)O)cc3n2-c2ccc(F)cc2)cc1`, the Activity entry in the data set on Huh-7 and with HEK-293T was “Toxic” throughout.
`CC(C)Cn1c(-c2ccc(OCc3c(-c4c(Cl)cccc4Cl)noc3C(C)C)cc2)nc2ccc(C(=O)O)cc21`: the Activity result with Huh-7 and in the data set on HEK-293T was “Toxic” in each case.

Source of the values: ChEMBL document CHEMBL4622925, “N1-Substituted benzimidazole scaffold for farnesoid X receptor (FXR) agonists accompanying prominent selectivity against vitamin D receptor (VDR)” (Bioorg Med Chem, 2020).
